Changes are numbered by the printed parent chain. Numbers in names are those of the source. Like-named read-outs stand apart in the source and are kept apart here. Values belong to the molecule of their own block, whether it stands above or below them. No end group written: not given here.
Tests used:
SPOP^MATH [1] = biological target: SPOP^MATH (Homo sapiens, UniProt O43791); experiment: Surface Plasmon Resonance; assay type: binding; details: Surface Plasmon Resonance (BIACORE), wildtype SPOP^MATH
Method in brief: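 SPOP MATH domain expressed in E. coli BL21(DE3) GOLD as a GST fusion and purified by affinity, ion-exchange and gel-filtration chromatography. Binding of substrate-derived SPOP-binding-consensus peptides was measured by surface plasmon resonance on a BIACORE3000, and binding constants were reported.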

Puc^93-107 (Drosophila) = experiment: SPR
Puc^1-390 (Drosophila) [2] = experiment: AUC
Puc^1-390 (Drosophila) [3] = experiment: AUC; remark: listed apart in the source
SPOP^MATH [4] = biological target: SPOP^MATH (human, UniProt O43791 28-166); experiment: crystal structure
Cul3^NTD = Cul3^NTD (UniProt Q13618 1-384); experiment: AUC
crystal structure = biological target: the molecule itself; experiment: crystal structure
AUC = biological target: the molecule itself; experiment: AUC

Cul3^NTD, sequence (Q13618 1-384): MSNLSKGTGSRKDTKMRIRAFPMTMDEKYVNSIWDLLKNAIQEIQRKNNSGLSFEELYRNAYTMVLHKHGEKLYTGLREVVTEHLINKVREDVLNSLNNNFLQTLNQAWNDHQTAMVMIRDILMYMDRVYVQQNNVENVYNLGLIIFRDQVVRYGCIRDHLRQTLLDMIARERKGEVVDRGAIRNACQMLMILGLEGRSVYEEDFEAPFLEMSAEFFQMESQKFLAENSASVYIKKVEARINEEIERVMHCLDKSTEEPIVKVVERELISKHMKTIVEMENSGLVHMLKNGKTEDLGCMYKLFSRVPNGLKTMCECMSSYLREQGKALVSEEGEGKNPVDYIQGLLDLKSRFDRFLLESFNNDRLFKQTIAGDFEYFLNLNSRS

- Kd (Puc^93-107 (Drosophila)): 4 µM
Molecule: SPOP^MATH (from UniProt O43791 28-166) (domain or fragment)

- stoichiometry N (Puc^1-390 (Drosophila) [2]): 2 SPOP per Puc
- stoichiometry N (Puc^1-390 (Drosophila) [3]): 2 SPOP per Puc
Molecule: SPOP^MATH-BTB+ (from UniProt O43791 28-329) (domain or fragment)

- binding result (SPOP^MATH [4]): binds
B1: Puc SBC1_pep1 (peptide)
peptide: DEVTSTTSSS

- binding result (SPOP^MATH [4]): binds
B7: Ci SBC2 peptide (peptide)
peptide: NTLFPDVSSSTH

- binding result (SPOP^MATH [4]): binds
B8: MacroH2A_pep1 (peptide)
peptide: KAASADSTTEGTPAD

The next lines start with the molecule.

Molecule: Ac-LACDEVTSTTSSSTA (N-terminus assumed) [Puc^93-107]
- binding to SPOP^MATH (result in words) (SPOP^MATH [1]): sufficient for binding

Molecule: MacroH2A^166-179: Synthetic peptide for the MacroH2A SPOP-binding region, residues 166-179 (KAASADSTTEGTPAD)
- binding to SPOP^MATH (result in words) (SPOP^MATH [1]): sufficient for binding

Molecule: DSTTEGTPADGFTVL [MacroH2A pep2]
- binding to SPOP^MATH (result in words) (SPOP^MATH [1]): negligible binding

B2: SPOP^BTB (domain or fragment, human, UniProt O43791 173-297, looked up)
chain: QNTMNMVKVPECRLADELGGLWENSRFTDCCLCVAGQEFQAHKAILAARSPVFSAMFEHEMEESKKNRVEINDVEPEVFKEMMCFIYTGKAPNLDKMADDLLAAADKYALERLKVMCEDALCSNL
- stoichiometry N (Cul3^NTD): 1 SPOP per Cul3 (2:2)

B3: SPOP^BTB+ (domain or fragment, human, UniProt O43791 172-329, looked up)
chain: GQNTMNMVKVPECRLADELGGLWENSRFTDCCLCVAGQEFQAHKAILAARSPVFSAMFEHEMEESKKNRVEINDVEPEVFKEMMCFIYTGKAPNLDKMADDLLAAADKYALERLKVMCEDALCSNLSVENAAEILILADLHSADQLKTQAVDFINYHA
- stoichiometry N (Cul3^NTD): 1 SPOP per Cul3 (2:2)
- binding result (crystal structure): binds

B4: SPOP^BTB+ L186D, L190D, L193D, I217K (domain or fragment, human, UniProt O43791 172-329, looked up)
chain: B3 chain with L15D, L19D, L22D, I46K
- stoichiometry N (Cul3^NTD): 1 SPOP per Cul3 (1:1)

B5: Gig^1-258 (domain or fragment, human, UniProt Q9H2C0 1-258, looked up)
chain: MAEGSAVSDPQHAARLLRALSSFREESRFCDAHLVLDGEEIPVQKNILAAASPYIRTKLNYNPPKDDGSTYKIELEGISVMVMREILDYIFSGQIRLNEDTIQDVVQAADLLLLTDLKTLCCEFLEGCIAAENCIGIRDFALHYCLHHVHYLATEYLETHFRDVSSTEEFLELSPQKLKEVISLEKLNVGNERYVFEAVIRWIAHDTEIRKVHMKDVMSALWVSGLDSSYLREQMLNEPLVREIVKECSNIPLSQPQQ
modifications: selenomethionines (structure phased by SAD)
- binding result (crystal structure): binds

B6: SPOP^MATH-BTB+ (domain or fragment, human, UniProt O43791 28-329, looked up)
chain: KVVKFSYMWTINNFSFCREEMGEVIKSSTFSSGANDKLKWCLRVNPKGLDEESKDYLSLYLLLVSCPKSEVRAKFKFSILNAKGEETKAMESQRAYRFVQGKDWGFKKFIRRDFLLDEANGLLPDDKLTLFCEVSVVQDSVNISGQNTMNMVKVPECRLADELGGLWENSRFTDCCLCVAGQEFQAHKAILAARSPVFSAMFEHEMEESKKNRVEINDVEPEVFKEMMCFIYTGKAPNLDKMADDLLAAADKYALERLKVMCEDALCSNLSVENAAEILILADLHSADQLKTQAVDFINYHA
- binding result (AUC): binds
